From ChEMBL document CHEMBL1125740, “Heterocyclic quinones. 17. A new in vivo active antineoplastic drug: 6,7-bis(1-aziridinyl)-4-[[3-(N,N-dimethylamino)propyl]amino]-5,8- quinazolinedione” (J Med Chem, 1991)
Where “and” joins values, the source holds several entries; their conditions need not be identical. Equal values may be shown once.

Key:
[1] = test system: B16; test: Compound was evaluated in vivo for antitumor activity against B16 melanoma after injecting the compound intravenously for total dose.; type: functional, Mus musculus
In short: (§1)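 30-60 mg tumor fragments implanted sc by trocar on day 0 into C57Bl/6-derived hosts (B16) or C3H/He-derived hosts (16/C). Drug given iv on days 6, 9 and 13 (B16) or 6, 9 and 12 (16/C), 10 mice per group. Tumors measured by caliper. T/C % taken from median tumor burden of treated vs control groups on day 15 (B16) or day 14 (16/C). Body weight change per mouse recorded at nadir.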

[2] = test system: B16; test: Compound was evaluated in vivo for antitumor activity against […] B16 melanoma 1 after injecting the compound intravenously for optimal dose; type: functional, Mus musculus
[3] = test system: B16; test: Compound was evaluated in vivo for antitumor activity against B16 melanoma 1 after injecting the compound intravenously for percent T/C (value in parentheses indicates the day of evaluation); type: functional, Mus musculus
[4] = test system: B16; test: Compound was evaluated in vivo for antitumor activity against B16 melanoma 1 after injecting the compound intravenously for total dose.; type: functional, Mus musculus
[5] = Compound was evaluated in vivo for antitumor activity against Glasgow osteogenic sarcoma after injecting the compound intravenously for optimal dose; type: functional, Mus musculus
In short: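 Glasgow osteogenic sarcoma in C57Bl/6-derived hosts: 30-60 mg fragments implanted sc by trocar on day 0. Drug given iv on days 3, 6 and 9, 7 mice per group. Tumors measured by caliper. Median tumor burden recorded on day 10. Body weight change per mouse recorded at nadir. Toxicity-related deaths counted.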

[6] = test system: M5076; test: Compound was evaluated in vivo for antitumor activity against M5076 after injecting the compound intravenously for median tumor burden; type: functional, Mus musculus
[7] = test system: M5076; test: Compound was evaluated in vivo for antitumor activity against M5076 after injecting the compound intravenously for optimal dose; type: functional, Mus musculus
[8] = test system: L1210; test: Compound was evaluated in vivo for antitumor activity after intraperitoneal administration against L1210(935) for total dose at an optimal dose of 0.2 mg/kg/injection at 1-4 day schedule.; type: functional, Mus musculus
In short: (§2)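 L1210 leukemia, maintained in DBA/2 mice, was given ip as 10⁵ cells on day 0 to F1 hybrid or strain-of-origin mice over 18 g, in groups of 8. Dosing was ip from day 1, and mortality was checked daily. Median day of death counts dying mice only. %ILS = 100×(treated − control median day of death)/control median. Tumor-free survivors were counted on day 60. Weight change is g/mouse at nadir.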

[9] = test system: L1210; test: Compound was evaluated in vivo for antitumor activity after intraperitoneal administration against L1210(935) for tumor free survivors at an optimal dose of 1 mg/kg/injection at 1 day schedule.; type: functional, Mus musculus; in short: as §2
[10] = test system: L1210; test: Compound was evaluated in vivo for antitumor activity after intraperitoneal administration against L1210(935)for change in body weight at an optimal dose of 0.25 mg/kg/injection at 1,4,7,11day schedule.; type: functional, Mus musculus; in short: as §2
[11] = test system: L1210; test: Compound was evaluated in vivo for antitumor activity after intraperitoneal administration against L1210(935) for median day of death at an optimal dose of 0.5 mg/kg/injection at 1,4,7,11day schedule.; type: functional, Mus musculus; in short: as §2
[12] = test system: L1210; test: Compound was evaluated in vivo for antitumor activity after intraperitoneal administration against L1210(935) for median day of death at an optimal dose of 0.5 mg/kg/injection at 1 day schedule.; type: functional, Mus musculus; in short: as §2
[13] = test system: L1210; test: Compound was evaluated in vivo for antitumor activity after intraperitoneal administration against L1210(935)for % increase in life span at an optimal dose of 0.25 mg/kg/injection at 1,4,7,11day schedule.; type: functional; conditions: Mus musculus, L1210, ip; in short: as §2
[14] = test system: P388; test: Compound was evaluated in vivo for antitumor activity after intraperitoneal administration against P388 (1313) for mortality range at an optimal dose of 1 mg/kg/injection; type: functional, Mus musculus
[15] = test system: P388; test: Compound was evaluated in vivo for antitumor activity after intraperitoneal administration against P388/L-PAM(14) for median day of death at an optimal dose of 0.25 mg/kg/injection at 1,4,7,11 day schedule.; type: functional, Mus musculus
[16] = test system: P388; test: Compound was evaluated in vivo for antitumor activity after intraperitoneal administration against P388/L-PAM(14) for median day of death at an optimal dose of 0.4 mg/kg/injection at 1,2,3,4 day schedule.; type: functional, Mus musculus
[17] = test system: P388; test: Compound was evaluated in vivo for antitumor activity after intraperitoneal administration against P388/L-PAM(14) for median day of death at an optimal dose of 1 mg/kg/injection; type: functional, Mus musculus
[18] = test system: P388; test: Compound was evaluated in vivo for antitumor activity after intraperitoneal administration against P388/L-PAM(14) for mortality range at an optimal dose of 0.2 mg/kg/injection at 1,2,3,4 day schedule.; type: functional, Mus musculus
[19] = test system: P388; test: Compound was evaluated in vivo for antitumor activity after intraperitoneal administration against P388/L-PAM(14) for tumor free survivors at an optimal dose of 0.4 mg/kg/injection at 1,2,3,4 day schedule.; type: functional, Mus musculus
[20] = test system: P388; test: Compound was evaluated in vivo for antitumor activity after intraperitoneal administration against P388/L-PAM(12) for tumor free survivors at an optimal dose of 0.75 mg/kg/injection; type: functional, Mus musculus
[21] = test system: P388; test: Compound was evaluated in vivo for antitumor activity after intraperitoneal administration against P388/L-PAM(14) for change in body weight at an optimal dose of 0.125 mg/kg/injection at 1,4,7,11 day schedule.; type: functional, Mus musculus
[22] = test system: P388; test: Compound was evaluated in vivo for antitumor activity after intraperitoneal administration against P388/L-PAM(14) for change in body weight at an optimal dose of 0.5 mg/kg/injection at one day schedule.; type: functional, Mus musculus
[23] = test system: P388; test: Compound was evaluated in vivo for antitumor activity after intraperitoneal administration against P388/L-PAM(14) for % increase in life span at an optimal dose of 0.125 mg/kg/injection at 1,4,7,11 day schedule.; type: functional; conditions: Mus musculus, P388, ip
[24] = test system: P388; test: Compound was evaluated in vivo for antitumor activity after intraperitoneal administration against P388 (1313) for change in body weight at an optimal dose of 0.5 mg/kg/injection; type: functional, Mus musculus
[25] = test system: P388; test: Compound was evaluated in vivo for antitumor activity after intraperitoneal administration against P388 (1313) for change in body weight at an optimal dose of 1 mg/kg/injection; type: functional, Mus musculus
[26] = test system: P388; test: Compound was evaluated in vivo for antitumor activity after intraperitoneal administration against P388 (1313) for % increase in life span at an optimal dose of 1 mg/kg/injection; type: functional; conditions: Mus musculus, P388, ip
[27] = test system: B16; test: Compound was evaluated in vivo for antitumor activity against B16 melanoma after injecting the compound intravenously for toxicity related death.; type: functional, Mus musculus; in short: as §1
[28] = Compound was evaluated in vivo for antitumor activity against Lewis Lung cercinoma after injecting the compound intravenously for total dose.; type: functional, Mus musculus
In short: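 Lewis lung carcinoma: 10^6 cells implanted im into C57Bl/6-derived hosts. Drug given iv on days 5, 9 and 13, 10 mice per group. Median tumor burden and weight nadir recorded. Survivors were killed on day 19, and their lungs were fixed in Fekete solution so that macroscopic metastases could be counted.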

With `CN(C)CCCNc1ncnc2c1C(=O)C(N1CC1)=C(N1CC1)C2=O` the Total dose [1] was 0.6 mg/kg, the Optimal dose [2] was 0.2 mg/kg and the T/C [3] was 76%. The Total dose [4] was 1.8 mg/kg, the Optimal dose [5] was 0.36 mg/kg and the Tumor burden [6] was 29. It also gave an Optimal dose [7] of 1 mg/kg, a Total dose [8] of 0.8 mg/kg and a Survivors [9] of 0. The “Change in body weight” value [10] was 1.6 g mouse-1, the “Median day of death” value [11] was 14 and the “Median day of death” value [12] was 14. For the same molecule, the ILS at 0.25 mg/kg [13] was 18%, the Mortality [14] was 24 days and the “Median day of death” value [15] was 16.5. For the same molecule, the “Median day of death” value [16] was 20, the “Median day of death” value [17] was 19 and the Mortality [18] was 20 days. The Survivors [19] was 0, the Survivors [20] was 0 and the “Change in body weight” value [21] was 0.8 g mouse-1. The “Change in body weight” value [22] was 1.3, the ILS at 0.125 mg/kg [23] was 10% and the “Change in body weight” value [24] was 0 g mouse-1. For the same molecule, the “Change in body weight” value [25] was -0.5, the ILS at 1 mg/kg [26] was 70% and the Toxicity [27] was 0. For the same molecule, the Total dose [28] was 1.2 mg/kg and 0.6 mg/kg.
